Measured values reported in ChEMBL document CHEMBL1208768, “Synthesis, selective anti-Helicobacter pylori activity, and cytotoxicity of novel N-substituted-2-oxo-2H-1-benzopyran-3-carboxamides” (Bioorg Med Chem Lett, 2010).
In brackets after ≈: the same amount, converted by molar mass. Activity calls are given as the source filed them. No cut-off for these calls is given here.

What was measured:
Helicobacter pylori [1] = assay: Antibacterial activity against metronidazole-resistant Helicobacter pylori NCTC 11637 after 72 hrs by agar dilution method; type: functional; settings: NCTC 11637, 72 h
Method in brief: (§1)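 H. pylori clinical isolates (ATCC 43504 control each session) stored at -80 °C and subcultured twice on Columbia agar with 10% horse serum and 0.25% yeast extract. Suspensions of 0.5 McFarland were spotted by Steer's replicator at about 5 × 10⁵ CFU/spot onto agar with twofold compound dilutions. Plates were incubated 72 h at 37 °C in 10% CO₂. MIC was the lowest concentration without visible growth.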

Klebsiella pneumoniae = assay: Antibacterial activity against Klebsiella pneumoniae after 18 to 22 hrs by broth microdilution method; type: functional
Method in brief: (§2)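 Clinical respiratory-tract isolates from patients, subcultured for purity and identified conventionally. Broth microdilution per NCCLS in Mueller–Hinton II broth; each plate had growth controls (bacteria, no compound) and medium-only controls. Incubation 18–22 h at 35 °C. MIC taken as the lowest concentration giving complete growth inhibition by unaided eye.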

AGS [2] = assay: Antiinflammatory activity in human AGS cells assessed as inhibition of IL-8 production at 5 ug/mL after 24 hrs; type: functional, cell-based
Method in brief: (§3)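 AGS gastric adenocarcinoma cells were grown in F-12K with 10% FBS. They were seeded at 1 × 10⁵/mL for 24 h, preincubated 1 h with compound at 5 or 0.5 µg/mL, then exposed to H. pylori.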

Klebsiella aerogenes = assay: Antibacterial activity against Enterobacter aerogenes after 18 to 22 hrs by broth microdilution method; type: functional; method in brief: as §2
Helicobacter pylori [3] = assay: Antibacterial activity against metronidazole-resistant Helicobacter pylori isolate 1 after 72 hrs by agar dilution method; type: functional; settings: isolate 1, 72 h; method in brief: as §1
Klebsiella oxytoca = assay: Antibacterial activity against Klebsiella oxytoca after 18 to 22 hrs by broth microdilution method; type: functional; method in brief: as §2
Staphylococcus hominis = assay: Antibacterial activity against Staphylococcus hominis after 18 to 22 hrs by broth microdilution method; type: functional; method in brief: as §2
Staphylococcus aureus = assay: Antibacterial activity against Staphylococcus aureus after 18 to 22 hrs by broth microdilution method; type: functional; method in brief: as §2
Citrobacter freundii = assay: Antibacterial activity against Citrobacter freundii after 18 to 22 hrs by broth microdilution method; type: functional; method in brief: as §2
[4] = system: Staphylococcus haemolyticus; assay: Antibacterial activity against Staphylococcus haemolyticus after 18 to 22 hrs by broth microdilution method; type: functional; method in brief: as §2
Helicobacter pylori [5] = assay: Antibacterial activity against metronidazole-resistant Helicobacter pylori isolate 18 after 72 hrs by agar dilution method; type: functional; settings: isolate 18, 72 h; method in brief: as §1
Pichia kudriavzevii = assay: Antifungal activity against Candida krusei after 24 hrs by broth microdilution method; type: functional
Method in brief: (§4)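 Candida isolates from respiratory-tract specimens, tested by NCCLS broth microdilution in Sabouraud dextrose broth. Serial compound dilutions inoculated to 10³/mL, with fungus-only and medium-only controls. Incubated 24 h at 37 °C. MIC was the lowest concentration with complete visible growth inhibition.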

Helicobacter pylori [6] = assay: Antibacterial activity against metronidazole-resistant Helicobacter pylori isolate 8 after 72 hrs by agar dilution method; type: functional; settings: isolate 8, 72 h; method in brief: as §1
Enterobacter = assay: Antibacterial activity against Enterobacter after 18 to 22 hrs by broth microdilution method; type: functional; method in brief: as §2
[7] = system: Staphylococcus epidermidis; assay: Antibacterial activity against Staphylococcus epidermidis after 18 to 22 hrs by broth microdilution method; type: functional; method in brief: as §2
Proteus vulgaris = assay: Antibacterial activity against Proteus vulgaris after 18 to 22 hrs by broth microdilution method; type: functional; method in brief: as §2
[Candida] sake = Antifungal activity against Candida sake after 24 hrs by broth microdilution method; type: functional; settings: Fermentozyma sake; method in brief: as §4
Candida albicans = assay: Antifungal activity against Candida albicans after 24 hrs by broth microdilution method; type: functional; method in brief: as §4
Helicobacter pylori [8] = assay: Antibacterial activity against Helicobacter pylori ATCC 43504 clinical isolates after 72 hrs by agar dilution method; type: functional; settings: ATCC 43504, 72 h
Method in brief: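 Agar dilution per NCCLS. Twenty clinical strains from duodenal ulcer or gastritis patients, with ATCC 43504 as control in each session, were subcultured twice on Columbia agar plus 10% horse serum and 0.25% yeast extract (72 h, 37 °C, 10% CO₂). Inoculum of 0.5 McFarland in Wilkins Chalgren broth, about 5 × 10⁵ CFU/spot by Steer's replicator. Plates held twofold compound dilutions down to 0.0039 µg/mL and were incubated 72 h at 37 °C, 10% CO₂. MIC was the lowest concentration inhibiting visible growth.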

Escherichia coli = assay: Antibacterial activity against Escherichia coli after 18 to 22 hrs by broth microdilution method; type: functional; method in brief: as §2
Helicobacter pylori [9] = assay: Antibacterial activity against metronidazole-resistant Helicobacter pylori isolate 20 after 72 hrs by agar dilution method; type: functional; settings: isolate 20, 72 h; method in brief: as §1
Enterococcus faecalis = assay: Antibacterial activity against Streptococcus faecalis after 18 to 22 hrs by broth microdilution method; type: functional; method in brief: as §2
AGS [10] = assay: Antiinflammatory activity in human AGS cells assessed as inhibition of IL-8 production at 0.5 ug/mL after 24 hrs; type: functional, cell-based; method in brief: as §3

| SMILES | MIC (Helicobacter pylori [1]) [µg/mL] | MIC (Klebsiella pneumoniae) [µg/mL] | inhibition (AGS [2]) | MIC (Klebsiella aerogenes) [µg/mL] | MIC (Helicobacter pylori [3]) [µg/mL] | MIC (Klebsiella oxytoca) [µg/mL] | MIC (Staphylococcus hominis) [µg/mL] | MIC (Staphylococcus aureus) [µg/mL] | MIC (Citrobacter freundii) [µg/mL] | MIC [4] [µg/mL] | MIC (Helicobacter pylori [5]) [µg/mL] | MIC (Pichia kudriavzevii) [µg/mL] | MIC (Helicobacter pylori [6]) [µg/mL] | MIC (Enterobacter) [µg/mL] | MIC [7] [µg/mL] | MIC (Proteus vulgaris) [µg/mL] | MIC ([Candida] sake) [µg/mL] | MIC50 (Helicobacter pylori [8]) [µg/mL] | MIC90 (Helicobacter pylori [8]) [µg/mL] | MIC (Helicobacter pylori [9]) [µg/mL] | other results |
| --- | --- | --- | --- | --- | --- | --- | --- | --- | --- | --- | --- | --- | --- | --- | --- | --- | --- | --- | --- | --- | --- |
| O=C(O)c1ccc(NC(=O)c2cc3cc(Br)cc(Br)c3oc2=O)cc1 | 16 (≈ 34.3 µM) | > 128 | inactive | > 128 | 16 (≈ 34.3 µM) | > 128 | > 128 | > 128 | > 128 | > 128 | 16 (≈ 34.3 µM) | > 128 | 16 (≈ 34.3 µM) | > 128 | > 128 | > 128 | > 128 | 16 (≈ 34.3 µM) | 16 (≈ 34.3 µM) | 16 (≈ 34.3 µM) | MIC (Candida albicans): > 128 µg/mL; MIC (Escherichia coli): > 128 µg/mL; MIC (Enterococcus faecalis): > 128 µg/mL; inhibition (AGS [10]): inactive |
| Cc1ncc([N+](=O)[O-])n1CCO [METRONIDAZOLE] | 128 (≈ 748 µM) | – | – | – | 64 (≈ 374 µM) | – | – | – | – | – | 128 (≈ 748 µM) | – | 64 (≈ 374 µM) | – | – | – | – | 2 (≈ 11.7 µM) | 128 (≈ 748 µM) | 128 (≈ 748 µM) | – |
| O=C(O)c1ccc(NC(=O)c2cc3cccc(O)c3oc2=O)cc1 | 4 (≈ 12.3 µM) | > 128 | inactive | > 128 | > 128 | > 128 | > 128 | > 128 | > 128 | > 128 | > 128 | > 128 | > 128 | > 128 | > 128 | > 128 | > 128 | > 128 | > 128 | > 128 | MIC (Candida albicans): > 128 µg/mL; MIC (Escherichia coli): > 128 µg/mL; MIC (Enterococcus faecalis): > 128 µg/mL; inhibition (AGS [10]): inactive |
| CCOC(=O)N1CCC(NC(=O)c2cc3ccccc3oc2=O)CC1 | > 128 | > 128 | inactive | > 128 | 128 (≈ 372 µM) | > 128 | > 128 | > 128 | > 128 | > 128 | 128 (≈ 372 µM) | > 128 | > 128 | > 128 | > 128 | > 128 | > 128 | > 128 | > 128 | > 128 | MIC (Candida albicans): > 128 µg/mL; MIC (Escherichia coli): > 128 µg/mL; MIC (Enterococcus faecalis): > 128 µg/mL; inhibition (AGS [10]): inactive |
| O=C(O)c1ccc(NC(=O)c2cc3cc(Br)cc(Cl)c3oc2=O)cc1 | 32 (≈ 75.7 µM) | > 128 | inactive | > 128 | 16 (≈ 37.9 µM) | > 128 | > 128 | > 128 | > 128 | > 128 | 16 (≈ 37.9 µM) | > 128 | 32 (≈ 75.7 µM) | > 128 | > 128 | > 128 | > 128 | 8 (≈ 18.9 µM) | 32 (≈ 75.7 µM) | 32 (≈ 75.7 µM) | MIC (Candida albicans): > 128 µg/mL; MIC (Escherichia coli): > 128 µg/mL; MIC (Enterococcus faecalis): > 128 µg/mL; inhibition (AGS [10]): inactive |
| CCOC(=O)c1ccc(NC(=O)c2cc3cccc(O)c3oc2=O)cc1 | > 128 | > 128 | inactive | > 128 | > 128 | > 128 | > 128 | > 128 | > 128 | > 128 | > 128 | > 128 | > 128 | > 128 | > 128 | > 128 | > 128 | > 128 | > 128 | > 128 | MIC (Candida albicans): > 128 µg/mL; MIC (Escherichia coli): > 128 µg/mL; MIC (Enterococcus faecalis): > 128 µg/mL; inhibition (AGS [10]): inactive |
